The source made the active and inactive calls. No cut-off for these calls is given here.
Columns and labels:
[1] = system: Rattus norvegicus; assay: Hepatoprotective activity in Sprague-Dawley rat ischemia-reperfusion model assessed as decrease of caspase 8 activity in liver tissue at 200 mg/kg, ip administered 24 hrs and 1 hr before ischemia […] relative to control; assay type: functional, organism-based; parameters: dose 200 mg/kg
Summary of the method: (§1)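 Liver (1 g) was homogenized in Tris/MgCl2/EGTA buffer and spun at 600g, then 40000g. 30 µg cytosolic protein was preincubated 15 min at room temperature in HEPES/EDTA/NaCl/Triton/10 mM DTT. Fluorogenic substrate was then added at 200 µM and incubated at 37 °C. Fluorescence (ex 400/em 490 nm) was read at 120 min and expressed as % of vehicle I/R.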

[2] = system: Rattus norvegicus; assay: Hepatoprotective activity in Sprague-Dawley rat ischemia-reperfusion model assessed as decrease of caspase 3 activity in liver tissue at 200 mg/kg, ip administered 24 hrs and 1 hr before ischemia […] relative to control; assay type: functional, organism-based; parameters: dose 200 mg/kg; summary of the method: as §1
[3] = system: Rattus norvegicus; assay: Antiinflammatory activity in Sprague-Dawley rat sham operated model assessed as decrease of serum TNFalpha level at 200 mg/kg, ip administered 24 hrs and 1 hr before ischemia by ELISA relative to control; assay type: functional; conditions: route intraperitoneal
[4] = system: Rattus norvegicus; assay: Hepatoprotective activity in Sprague-Dawley rat sham operated model assessed as decrease of malondialdehyde level per gram of protein at 200 mg/kg, ip administered 24 hrs and 1 hr before ischemia relative to control; assay type: functional; conditions: route intraperitoneal
[5] = system: Rattus norvegicus; assay: Antiinflammatory activity in Sprague-Dawley rat ischemia-reperfusion model assessed as decrease of TNFalpha mRNA expression in liver tissue at 200 mg/kg, ip administered 24 hrs and 1 hr before ischemia by RT-PCR analysis; assay type: functional, organism-based; parameters: dose 200 mg/kg
[6] = system: Rattus norvegicus; assay: Antiinflammatory activity in Sprague-Dawley rat ischemia-reperfusion model assessed as inhibition of COX2 mRNA expression in liver tissue at 200 mg/kg, ip administered 24 hrs and 1 hr before ischemia by RT-PCR analysis; assay type: functional, organism-based; parameters: dose 200 mg/kg
[7] = system: Rattus norvegicus; assay: Hepatoprotective activity in Sprague-Dawley rat sham operated model assessed as decrease of caspase 3 activity in liver tissue at 200 mg/kg, ip administered 24 hrs and 1 hr before ischemia by fluorogenic peptide substrate assay relative to control
[8] = system: Rattus norvegicus; assay: Antiinflammatory activity in Sprague-Dawley rat ischemia-reperfusion model assessed as decrease of serum TNFalpha level at 200 mg/kg, ip administered 24 hrs and 1 hr before ischemia by ELISA relative to control; assay type: functional; conditions: route intraperitoneal
[9] = system: Rattus norvegicus; assay: Antiinflammatory activity in Sprague-Dawley rat ischemia-reperfusion model assessed as decrease of IL-6 mRNA expression in liver tissue at 200 mg/kg, ip administered 24 hrs and 1 hr before ischemia by RT-PCR analysis; assay type: functional, organism-based; parameters: dose 200 mg/kg
[10] = system: Rattus norvegicus; assay: Antiinflammatory activity in Sprague-Dawley rat ischemia-reperfusion model assessed as inhibition of iNOS protein expression in liver tissue at 200 mg/kg, ip administered 24 hrs and 1 hr before ischemia by Western blot analysis; assay type: functional, organism-based; parameters: dose 200 mg/kg
Summary of the method: (§2)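 Liver homogenates were blotted, and nuclear and cytosolic fractions were isolated with NE-PER reagents. 20 µg protein per lane was run on 10% gels and transferred to nitrocellulose, with 5% milk block for 60 min. Polyclonal antibodies detected iNOS, COX-2, HO-1, NF-κB/p65, IκB-α and lamin B1, with β-actin as control, read by ECL.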

[11] = system: Rattus norvegicus; assay: Hepatoprotective activity in Sprague-Dawley rat ischemia-reperfusion model assessed as decrease of malondialdehyde level per gram of protein at 200 mg/kg, ip administered 24 hrs and 1 hr before ischemia relative to control; assay type: functional; conditions: route intraperitoneal
[12] = system: Rattus norvegicus; assay: Hepatoprotective activity in Sprague-Dawley rat sham operated model assessed as decrease of caspase 8 activity in liver tissue at 200 mg/kg, ip administered 24 hrs and 1 hr before ischemia by relative to control
[13] = system: Rattus norvegicus; assay: Antiinflammatory activity in Sprague-Dawley rat ischemia-reperfusion model assessed as inhibition of nuclear localization of NF-kappaB/p65 subunit in liver tissue at 200 mg/kg, ip administered 24 hrs and 1 hr before ischemia by Western blot analysis; assay type: functional, organism-based; parameters: dose 200 mg/kg; summary of the method: as §2
[14] = system: Rattus norvegicus; assay: Hepatoprotective activity in Sprague-Dawley rat sham operated model assessed as decrease of glutathione level per gram of liver at 200 mg/kg, ip administered 24 hrs and 1 hr before ischemia relative to control; assay type: functional; conditions: route intraperitoneal
Summary of the method: (§3)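 Liver homogenate was precipitated with 1% picric acid. Total glutathione was measured by the glutathione reductase/DTNB/NADPH method at 412 nm, and GSSG the same way with 2-vinylpyridine. GSH is the difference, in µmol·g liver-1.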

[15] = system: Rattus norvegicus; assay: Antiinflammatory activity in Sprague-Dawley rat ischemia-reperfusion model assessed as inhibition of degradation of IkappaB-alpha in liver tissue at 200 mg/kg, ip administered 24 hrs and 1 hr before ischemia by Western blot analysis; assay type: functional, organism-based; parameters: dose 200 mg/kg; summary of the method: as §2
[16] = system: Rattus norvegicus; assay: Antiinflammatory activity in Sprague-Dawley rat sham operated model assessed as decrease of serum IL-6 level at 200 mg/kg, ip administered 24 hrs and 1 hr before ischemia by ELISA relative to control; assay type: functional; conditions: route intraperitoneal
[17] = system: Rattus norvegicus; assay: Antiinflammatory activity in Sprague-Dawley rat ischemia-reperfusion model assessed as decrease of serum IL-6 level at 200 mg/kg, ip administered 24 hrs and 1 hr before ischemia by ELISA relative to control; assay type: functional; conditions: route intraperitoneal
[18] = system: Rattus norvegicus; assay: Antiinflammatory activity in Sprague-Dawley rat ischemia-reperfusion model assessed as increase in HO-1 protein expression in liver tissue at 200 mg/kg, ip administered 24 hrs and 1 hr before ischemia by Western blot analysis
[19] = system: Rattus norvegicus; assay: Hepatoprotective activity in Sprague-Dawley rat ischemia-reperfusion model assessed as decrease of glutathione level per gram of liver at 200 mg/kg, ip administered 24 hrs and 1 hr before ischemia relative to control; assay type: functional; conditions: route intraperitoneal; summary of the method: as §3
[20] = system: Rattus norvegicus; assay: Hepatoprotective activity in Sprague-Dawley rat ischemia-reperfusion model assessed as decrease of mitochondrial swelling in liver tissue at 200 mg/kg, ip administered 24 hrs and 1 hr before ischemia relative to control; assay type: functional, organism-based; parameters: dose 200 mg/kg
Summary of the method: (§4)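 Mitochondria were isolated by differential centrifugation in sucrose/Tris/EDTA, pH 7.2. Mitochondria (4 mg) were suspended in phosphate buffer pH 7.2 with 250 mM sucrose, 5 mM KH2PO4 and 1 µM rotenone at 25 °C. Initial swelling rate was taken as A520 change per min per mg protein.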

[21] = system: Rattus norvegicus; assay: Hepatoprotective activity in Sprague-Dawley rat ischemia-reperfusion model assessed as decrease of TRADD protein expression in liver tissue at 200 mg/kg, ip administered 24 hrs and 1 hr before ischemia by Western blot analysis; assay type: functional, organism-based; parameters: dose 200 mg/kg
[22] = system: Rattus norvegicus; assay: Hepatoprotective activity in Sprague-Dawley rat ischemia-reperfusion model assessed as protection against apoptosis in liver tissue at 200 mg/kg, ip administered 24 hrs and 1 hr before ischemia by TUNEL assay; assay type: functional, organism-based; parameters: dose 200 mg/kg
Summary of the method: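 TUNEL kit staining was done on liver sections. TUNEL-positive cells were counted in randomly chosen 400× fields per section.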

[23] = system: Rattus norvegicus; assay: Antiinflammatory activity in Sprague-Dawley rat ischemia-reperfusion model assessed as inhibition of COX2 protein expression in liver tissue at 200 mg/kg, ip administered 24 hrs and 1 hr before ischemia by Western blot analysis; assay type: functional, organism-based; parameters: dose 200 mg/kg; summary of the method: as §2
[24] = system: Rattus norvegicus; assay: Hepatoprotective activity in Sprague-Dawley rat sham operated model assessed as protection against histopathologic damage at 200 mg/kg, ip administered 24 hrs and 1 hr before ischemia by TUNEL staining; assay type: functional; conditions: route intraperitoneal, in the assay text read “by hematoxylin and eosin staining” for “by TUNEL staining”
Summary of the method: (§5)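 Left-lobe tissue was fixed in formalin and paraffin sections (5 µm) were stained with H&E. Injury was scored at 200× by point counting on an ordinal severity scale (grade 0 = minimal or none).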

[25] = system: Rattus norvegicus; assay: Hepatoprotective activity in Sprague-Dawley rat ischemia-reperfusion model assessed as protection against histopathologic damage at 200 mg/kg, ip administered 24 hrs and 1 hr before ischemia by TUNEL staining; assay type: functional; conditions: route intraperitoneal, in the assay text read “by hematoxylin and eosin staining” for “by TUNEL staining”; summary of the method: as §5
[26] = system: Rattus norvegicus; assay: Antiinflammatory activity in Sprague-Dawley rat ischemia-reperfusion model assessed as inhibition of iNOS mRNA expression in liver tissue at 200 mg/kg, ip administered 24 hrs and 1 hr before ischemia by RT-PCR analysis; assay type: functional, organism-based; parameters: dose 200 mg/kg
[27] = system: Rattus norvegicus; assay: Hepatoprotective activity in Sprague-Dawley rat sham operated model assessed as decrease of mitochondrial swelling in liver tissue at 200 mg/kg, ip administered 24 hrs and 1 hr before ischemia relative to control; assay type: functional, organism-based; parameters: dose 200 mg/kg; summary of the method: as §4
[28] = system: Rattus norvegicus; assay: Antiinflammatory activity in Sprague-Dawley rat ischemia-reperfusion model assessed as inhibition of HO-1 mRNA expression in liver tissue at 200 mg/kg, ip administered 24 hrs and 1 hr before ischemia by RT-PCR analysis; assay type: functional, organism-based; parameters: dose 200 mg/kg
[29] = system: Rattus norvegicus; assay: Hepatoprotective activity in Sprague-Dawley rat sham operated model assessed as decrease of serum ALT level at 200 mg/kg, ip administered 24 hrs and 1 hr before ischemia; assay type: functional; conditions: route intraperitoneal
Summary of the method: (§6)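 Serum ALT was read spectrophotometrically with a kit at 5 h reperfusion, in U·L-1, mean ± SEM, n = 8-10.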

[30] = system: Rattus norvegicus; assay: Hepatoprotective activity in Sprague-Dawley rat ischemia-reperfusion model assessed as decrease of serum ALT level at 200 mg/kg, ip administered 24 hrs and 1 hr before ischemia; assay type: functional; conditions: route intraperitoneal; summary of the method: as §6

`O=C(O)[C@H]1O[C@@H](Oc2cc3oc(-c4ccccc4)cc(=O)c3c(O)c2O)[C@H](O)[C@@H](O)[C@@H]1O` [BAICALIN] was tested, and the Activity [1] was “Active”, the Activity [2] was “Active” and the Activity [3] was 17.8 pg/mL. The Activity [4] was 0.35 nmol, the Activity [5] was “inactive” and the inhibition [6] was “Active”. The Activity [7] was “Active”, the Activity [8] was 64.8 pg/mL and the Activity [9] was “Active”. For the same compound, the inhibition [10] was “Active”, the Activity [11] was 0.31 nmol and the Activity [12] was “Active”. For the same compound, the inhibition [13] was “Active”, the Activity [14] was 5.5 µmol and the inhibition [15] was “Active”. The Activity [16] was 37.6 pg/mL, the Activity [17] was 77.4 pg/mL and the increase [18] was “Active”. For the same compound, the Activity [19] was 4.98 µmol, the Activity [20] was “Active” and the Activity [21] was “Active”. The Activity [22] was “Active”, the inhibition [23] was “Active” and the Activity [24] was 0.45. For the same compound, the Activity [25] was 1.6, the inhibition [26] was “inactive” and the Activity [27] was “Active”. The inhibition [28] was “Active”, the Activity [29] was 42.5 U/L and the Activity [30] was 2658.1 U/L.

Source: ChEMBL document CHEMBL1649357, “Protective effects of baicalin against ischemia/reperfusion injury in rat liver” (2010)
